Test results published in ChEMBL document CHEMBL4689842, “EUbOPEN Chemogenomics Library wave 1” (2021).

System: HEK-293T
Test: Multiplex assay against HEK293T;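 for Population Tubulin-Different-Phenotype (%): share of the cells with healthy nuclei that show this phenotype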
Type: toxicity, cell-based
Settings: human
How it was run: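 Live cells were stained at seeding with Hoechst33342, BioTracker Green Microtubule Cytoskeleton Dye, MitoTracker Red and Annexin V Alexa Fluor 680. Following compound addition, they were imaged on a CQ1 microscope at 37°C and 5% CO2 and gated by CellPathfinder machine learning into Hoechst high-intensity objects or normal cells, with normal cells split into healthy, pyknosed or fragmented nuclei and pyknosed cells into mitotic or apoptotic. Tubulin, mitochondrial-mass and membrane-permeability phenotypes are per cents of healthy-nucleus cells.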

[1] = 12 h, 1 µM, compound concentration 1 uM, replicate 1
[2] = 12 h, 1 µM, compound concentration 1 uM, replicate 2
[3] = 12 h, 10 µM, compound concentration 10 uM, replicate 1
[4] = 12 h, 10 µM, compound concentration 10 uM, replicate 2
[5] = 24 h, 1 µM, compound concentration 1 uM, replicate 1
[6] = 24 h, 1 µM, compound concentration 1 uM, replicate 2
[7] = 24 h, 10 µM, compound concentration 10 uM, replicate 1
[8] = 24 h, 10 µM, compound concentration 10 uM, replicate 2
[9] = 48 h, 1 µM, compound concentration 1 uM, replicate 1
[10] = 48 h, 1 µM, compound concentration 1 uM, replicate 2
[11] = 48 h, 10 µM, compound concentration 10 uM, replicate 1
[12] = 48 h, 10 µM, compound concentration 10 uM, replicate 2

SMILES: Cc1ccc(C)c(Oc2ccncc2C(=O)N2CCN(C3CC3)c3ccccc32)c1
- Population Apoptotic (%) [1]: 43%
- Population Healthy Nuclei (%) [1]: 48%
- Population Mitotic Cells (%) [1]: 56%
- Population Normal (%) [1]: 91%
- Population Pyknosed Nuclei (%) [1]: 44%
- Total Cell Count [1]: 385
- Population Apoptotic (%) [2]: 16%
- Population Healthy Nuclei (%) [2]: 42%
- Population Mitotic Cells (%) [2]: 83%
- Population Normal (%) [2]: 96%
- Population Pyknosed Nuclei (%) [2]: 54%
- Total Cell Count [2]: 221
- Population Apoptotic (%) [3]: 88%
- Population Healthy Nuclei (%) [3]: 23%
- Population Mitotic Cells (%) [3]: 11%
- Population Normal (%) [3]: 78%
- Population Pyknosed Nuclei (%) [3]: 62%
- Total Cell Count [3]: 200
- Population Apoptotic (%) [4]: 56%
- Population Healthy Nuclei (%) [4]: 14%
- Population Mitotic Cells (%) [4]: 43%
- Population Normal (%) [4]: 93%
- Population Pyknosed Nuclei (%) [4]: 77%
- Total Cell Count [4]: 112
- Population Apoptotic (%) [5]: 46%
- Population Healthy Nuclei (%) [5]: 52%
- Population Mitotic Cells (%) [5]: 53%
- Population Normal (%) [5]: 89%
- Population Pyknosed Nuclei (%) [5]: 38%
- Total Cell Count [5]: 403
- Population Apoptotic (%) [6]: 11%
- Population Healthy Nuclei (%) [6]: 53%
- Population Mitotic Cells (%) [6]: 88%
- Population Normal (%) [6]: 98%
- Population Pyknosed Nuclei (%) [6]: 40%
- Total Cell Count [6]: 272
- Population Apoptotic (%) [7]: 89%
- Population Healthy Nuclei (%) [7]: 29%
- Population Mitotic Cells (%) [7]: 10%
- Population Normal (%) [7]: 82%
- Population Pyknosed Nuclei (%) [7]: 53%
- Total Cell Count [7]: 213
- Population Apoptotic (%) [8]: 68%
- Population Healthy Nuclei (%) [8]: 24%
- Population Mitotic Cells (%) [8]: 31%
- Population Normal (%) [8]: 91%
- Population Pyknosed Nuclei (%) [8]: 63%
- Total Cell Count [8]: 127
- Population Apoptotic (%) [9]: 41%
- Population Healthy Nuclei (%) [9]: 63%
- Population Mitotic Cells (%) [9]: 58%
- Population Normal (%) [9]: 91%
- Population Pyknosed Nuclei (%) [9]: 26%
- Total Cell Count [9]: 567
- Population Apoptotic (%) [10]: 18%
- Population Healthy Nuclei (%) [10]: 77%
- Population Mitotic Cells (%) [10]: 81%
- Population Normal (%) [10]: 97%
- Population Pyknosed Nuclei (%) [10]: 18%
- Total Cell Count [10]: 425
- Population Apoptotic (%) [11]: 84%
- Population Healthy Nuclei (%) [11]: 40%
- Population Mitotic Cells (%) [11]: 15%
- Population Normal (%) [11]: 84%
- Total Cell Count [11]: 206
- Population Apoptotic (%) [12]: 76%
- Population Healthy Nuclei (%) [12]: 48%
- Population Mitotic Cells (%) [12]: 23%
- Population Normal (%) [12]: 90%
- Population Pyknosed Nuclei (%) [12]: 45%
- Total Cell Count [12]: 127

SMILES: CC(C)NC(=O)N1CC[C@H](NC2=Nc3cc(F)ccc3N(CC(F)F)c3ccc(Cl)cc32)C1
- Population Apoptotic (%) [1]: 42%
- Population Fragmented Nuclei (%) [1]: 19%
- Population Healthy Nuclei (%) [1]: 34%
- Population Hoechst High Intensity Objects (%) [1]: 18%
- Population Membrane Permeable-Phenotype (%) [1]: 4%
- Population Mitochondria Different-Phenotype (%) [1]: 78%
- Population Mitotic Cells (%) [1]: 57%
- Population Normal (%) [1]: 81%
- Population Pyknosed Nuclei (%) [1]: 46%
- Population Tubulin-Different-Phenotype (%) [1]: 34%
- Total Cell Count [1]: 170
- Population Apoptotic (%) [2]: 8%
- Population Fragmented Nuclei (%) [2]: 4%
- Population Healthy Nuclei (%) [2]: 47%
- Population Hoechst High Intensity Objects (%) [2]: 3%
- Population Membrane Permeable-Phenotype (%) [2]: 13%
- Population Mitochondria Different-Phenotype (%) [2]: 24%
- Population Mitotic Cells (%) [2]: 91%
- Population Normal (%) [2]: 96%
- Population Pyknosed Nuclei (%) [2]: 47%
- Population Tubulin-Different-Phenotype (%) [2]: 25%
- Total Cell Count [2]: 304
- Population Apoptotic (%) [3]: 53%
- Population Fragmented Nuclei (%) [3]: 24%
- Population Healthy Nuclei (%) [3]: 38%
- Population Hoechst High Intensity Objects (%) [3]: 22%
- Population Membrane Permeable-Phenotype (%) [3]: 4%
- Population Mitochondria Different-Phenotype (%) [3]: 91%
- Population Mitotic Cells (%) [3]: 46%
- Population Normal (%) [3]: 77%
- Population Pyknosed Nuclei (%) [3]: 37%
- Population Tubulin-Different-Phenotype (%) [3]: 79%
- Total Cell Count [3]: 163
- Population Apoptotic (%) [4]: 20%
- Population Fragmented Nuclei (%) [4]: 6%
- Population Healthy Nuclei (%) [4]: 53%
- Population Hoechst High Intensity Objects (%) [4]: 5%
- Population Membrane Permeable-Phenotype (%) [4]: 10%
- Population Mitochondria Different-Phenotype (%) [4]: 48%
- Population Mitotic Cells (%) [4]: 79%
- Population Normal (%) [4]: 94%
- Population Pyknosed Nuclei (%) [4]: 40%
- Population Tubulin-Different-Phenotype (%) [4]: 57%
- Total Cell Count [4]: 170
- Population Apoptotic (%) [5]: 37%
- Population Fragmented Nuclei (%) [5]: 20%
- Population Healthy Nuclei (%) [5]: 39%
- Population Hoechst High Intensity Objects (%) [5]: 20%
- Population Membrane Permeable-Phenotype (%) [5]: 0%
- Population Mitochondria Different-Phenotype (%) [5]: 75%
- Population Mitotic Cells (%) [5]: 62%
- Population Normal (%) [5]: 79%
- Population Pyknosed Nuclei (%) [5]: 39%
- Population Tubulin-Different-Phenotype (%) [5]: 32%
- Total Cell Count [5]: 178
- Population Apoptotic (%) [6]: 15%
- Population Fragmented Nuclei (%) [6]: 4%
- Population Healthy Nuclei (%) [6]: 69%
- Population Hoechst High Intensity Objects (%) [6]: 3%
- Population Membrane Permeable-Phenotype (%) [6]: 8%
- Population Mitochondria Different-Phenotype (%) [6]: 13%
- Population Mitotic Cells (%) [6]: 84%
- Population Normal (%) [6]: 96%
- Population Pyknosed Nuclei (%) [6]: 25%
- Population Tubulin-Different-Phenotype (%) [6]: 25%
- Total Cell Count [6]: 367
- Population Apoptotic (%) [7]: 58%
- Population Fragmented Nuclei (%) [7]: 17%
- Population Healthy Nuclei (%) [7]: 32%
- Population Hoechst High Intensity Objects (%) [7]: 25%
- Population Membrane Permeable-Phenotype (%) [7]: 0%
- Population Mitochondria Different-Phenotype (%) [7]: 94%
- Population Mitotic Cells (%) [7]: 41%
- Population Normal (%) [7]: 74%
- Population Pyknosed Nuclei (%) [7]: 50%
- Population Tubulin-Different-Phenotype (%) [7]: 69%
- Total Cell Count [7]: 161
- Population Apoptotic (%) [8]: 37%
- Population Fragmented Nuclei (%) [8]: 9%
- Population Healthy Nuclei (%) [8]: 58%
- Population Hoechst High Intensity Objects (%) [8]: 2%
- Population Membrane Permeable-Phenotype (%) [8]: 6%
- Population Mitochondria Different-Phenotype (%) [8]: 71%
- Population Mitotic Cells (%) [8]: 62%
- Population Normal (%) [8]: 97%
- Population Pyknosed Nuclei (%) [8]: 32%
- Population Tubulin-Different-Phenotype (%) [8]: 61%
- Total Cell Count [8]: 169
- Population Apoptotic (%) [9]: 48%
- Population Fragmented Nuclei (%) [9]: 22%
- Population Healthy Nuclei (%) [9]: 37%
- Population Hoechst High Intensity Objects (%) [9]: 21%
- Population Membrane Permeable-Phenotype (%) [9]: 0%
- Population Mitochondria Different-Phenotype (%) [9]: 32%
- Population Mitotic Cells (%) [9]: 51%
- Population Normal (%) [9]: 78%
- Population Pyknosed Nuclei (%) [9]: 40%
- Population Tubulin-Different-Phenotype (%) [9]: 28%
- Total Cell Count [9]: 189
- Population Apoptotic (%) [10]: 17%
- Population Fragmented Nuclei (%) [10]: 5%
- Population Healthy Nuclei (%) [10]: 84%
- Population Hoechst High Intensity Objects (%) [10]: 3%
- Population Membrane Permeable-Phenotype (%) [10]: 4%
- Population Mitochondria Different-Phenotype (%) [10]: 4%
- Population Mitotic Cells (%) [10]: 82%
- Population Normal (%) [10]: 96%
- Population Pyknosed Nuclei (%) [10]: 10%
- Population Tubulin-Different-Phenotype (%) [10]: 25%
- Total Cell Count [10]: 580
- Population Apoptotic (%) [11]: 70%
- Population Fragmented Nuclei (%) [11]: 28%
- Population Healthy Nuclei (%) [11]: 39%
- Population Hoechst High Intensity Objects (%) [11]: 19%
- Population Membrane Permeable-Phenotype (%) [11]: 8%
- Population Mitochondria Different-Phenotype (%) [11]: 74%
- Population Mitotic Cells (%) [11]: 29%
- Population Normal (%) [11]: 80%
- Population Pyknosed Nuclei (%) [11]: 32%
- Population Tubulin-Different-Phenotype (%) [11]: 62%
- Total Cell Count [11]: 181
- Population Apoptotic (%) [12]: 48%
- Population Fragmented Nuclei (%) [12]: 8%
- Population Healthy Nuclei (%) [12]: 63%
- Population Hoechst High Intensity Objects (%) [12]: 2%
- Population Membrane Permeable-Phenotype (%) [12]: 5%
- Population Mitochondria Different-Phenotype (%) [12]: 46%
- Population Mitotic Cells (%) [12]: 51%
- Population Normal (%) [12]: 97%
- Population Pyknosed Nuclei (%) [12]: 28%
- Population Tubulin-Different-Phenotype (%) [12]: 61%
- Total Cell Count [12]: 219
